As a reminder, the MIC is the least concentration at which growth counts as inhibited. A higher MIC goes with a need for much substance.

≈ marks a conversion by molar mass, not a printed value. Calls of active or inactive are those of the source. No cut-off for these calls is given here.

Assay [1] concerns Rhizopus arrhizus. Nature of the assay: Antimicrobial activity against Rhizopus oryzae 4570. Format: functional. The essentials:
(§1)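 CLSI M38-A broth microdilution. Isolates were grown on Sabouraud dextrose agar for 5 days at 35°C, and conidia were harvested in 0.85% saline. The final inoculum was about 10^4 CFU/ml, set by hemocytometer. Drug range 0.015–8.0 µg/ml; plates incubated at 35°C for 21–26 h. MIC was the lowest concentration with no discernible growth. Each strain was tested in quintuplicate.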

Assay [2] relates to Rhizopus arrhizus. Briefly: Antimicrobial activity against Rhizopus oryzae 4745. Format: functional. The essentials:
as §1

In assay [3] the test system is Lichtheimia corymbifera. Nature of the assay: Antimicrobial activity against Absidia corymbifera 4535. The assay is classed as functional. The essentials: as §1
The test system of assay [4] is Mus musculus. Nature of the assay: Increase in survival of Rhizopus oryzae 4570 infected neutropenic CD1 mouse at 1 mg/kg/day, ip. The assay is classed as functional, organism-based. The gist of the method: (§2)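 Male CD1 mice (25 g) made neutropenic with cyclophosphamide 200 mg/kg i.p. on […], +1 and +4 relative to infection. […] Inocula per mouse: R. oryzae 4570, 5 x 10^6; A. corymbifera, 5 x 10^5; R. oryzae 4745, 2 x 10^6 or 1 x 10^5. Deaths were recorded daily to day 10, with 13–18 mice/group and log-rank comparison.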

Assay [5] concerns Lichtheimia corymbifera. Nature of the assay: Percentage of infected lung in neutropenic CD1 mouse infected with Absidia corymbifera 4535 at 1 mg/kg/day, ip. Particulars: route intraperitoneal. The assay is classed as functional. The essentials:
(§3)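 They were infected i.v. with R. oryzae 4570 (5 x 10^6 spores) or A. corymbifera (5 x 10^5 spores). On day 3 brain, lungs, spleen and kidneys were homogenized in 2 ml saline and plated whole on SDA (detection limit 1 CFU/organ). Value is % culture-positive organs; 8 mice/group.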

The subject of assay [6] is Lichtheimia corymbifera. Briefly: Percentage of infected spleen in neutropenic CD1 mouse infected with Absidia corymbifera 4535 at 1 mg/kg/day, ip. The assay is classed as functional. Particulars: route intraperitoneal. The gist of the method:
as §3

In assay [7] the test system is Lichtheimia corymbifera. Briefly: Percentage of infected kidney in neutropenic CD1 mouse infected with Absidia corymbifera 4535 at 1 mg/kg/day, ip. Format: functional. To be noted: route intraperitoneal. The gist of the method: as §3
Assay [8] relates to Mus musculus. Nature of the assay: Increase in survival of Absidia corymbifera 4535 infected neutropenic CD1 mouse at 1 mg/kg/day, ip. Format: functional, organism-based. The gist of the method: as §2
The test system of assay [9] is Mus musculus. Nature of the assay: Increase in survival of neutropenic CD1 mouse infected with 2 mega Rhizopus oryzae 4745 at 1 mg/kg/day, ip. The assay is classed as functional, organism-based. The gist of the method:
as §2

The test system of assay [10] is Mus musculus. Briefly: Increase in survival of neutropenic CD1 mouse infected with 0.1 mega Rhizopus oryzae 4745 at 1 mg/kg/day, ip. The assay is classed as functional, organism-based. The gist of the method:
as §2

Assay [11] deals with Rhizopus arrhizus. Briefly: Reduction of number of infection foci in Rhizopus oryzae 4570 infected neutropenic CD1 mouse kidney at 1 mg/kg/day, ip. Format: functional, organism-based. The gist of the method: (§4)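 On day 3 brains and kidneys were formalin-fixed and stained with Grocott-Gomori methenamine silver. At least two blinded observers counted hyphal foci and measured their size over 20 consecutive fields (15.7 mm2/section). Data are means ± SEM, 5 mice/group, ANOVA with Bonferroni.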

Assay [12] concerns Lichtheimia corymbifera. Nature of the assay: Reduction of number of infection foci in Absidia corymbifera 4535 infected neutropenic CD1 mouse kidney at 1 mg/kg/day, ip. The assay is classed as functional, organism-based. The essentials:
as §4

Assay [13] concerns Rhizopus arrhizus. Briefly: Reduction of infection foci size in Rhizopus oryzae 4570 infected neutropenic CD1 mouse kidney at 1 mg/kg/day, ip. Format: functional, organism-based. The gist of the method: as §4
In assay [14] the test system is Lichtheimia corymbifera. Nature of the assay: Reduction of infection foci size in Absidia corymbifera 4535 infected neutropenic CD1 mouse kidney at 1 mg/kg/day, ip. Format: functional, organism-based. The essentials:
as §4

Assay [15] has as its system Lichtheimia corymbifera. Briefly: Percentage of infected brain in neutropenic CD1 mouse infected with Absidia corymbifera 4535 at 30 mg/kg/day, po. Format: functional. The gist of the method:
(§5)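 Neutropenic CD1 mice received three daily oral prophylactic doses, the last 2 h before i.v. challenge: R. oryzae 4570 at 5 x 10^6 or A. corymbifera at 5 x 10^5 spores/mouse. On day 3 mice were killed. Brain, lungs, spleen and kidneys were homogenized in 2 ml saline and plated whole on SDA; detection limit 1 CFU/organ. Read-out was percent culture-positive organs, eight mice per group.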

Assay [16] deals with Rhizopus arrhizus. Nature of the assay: Percentage of infected lung in neutropenic CD1 mouse infected with Rhizopus oryzae 4570 at 30 mg/kg/day, po. The assay is classed as functional. The gist of the method: as §5
Assay [17] has as its system Lichtheimia corymbifera. Briefly: Percentage of infected lung in neutropenic CD1 mouse infected with Absidia corymbifera 4535 at 30 mg/kg/day, po. The assay is classed as functional. The essentials:
as §5

Assay [18] deals with Rhizopus arrhizus. Briefly: Percentage of infected spleen in neutropenic CD1 mouse infected with Rhizopus oryzae 4570 at 30 mg/kg/day, po. Format: functional. The gist of the method:
as §5

Assay [19] concerns Lichtheimia corymbifera. Briefly: Percentage of infected spleen in neutropenic CD1 mouse infected with Absidia corymbifera 4535 at 30 mg/kg/day, po. Format: functional. The gist of the method:
as §5

In assay [20] the test system is Rhizopus arrhizus. Briefly: Percentage of infected kidney in neutropenic CD1 mouse infected with Rhizopus oryzae 4570 at 30 mg/kg/day, po. Format: functional. The essentials:
as §5

In assay [21] the test system is Lichtheimia corymbifera. Nature of the assay: Percentage of infected kidney in neutropenic CD1 mouse infected with Absidia corymbifera 4535 at 30 mg/kg/day, po. Format: functional. The essentials:
as §5

Assay [22] deals with Mus musculus. Briefly: Increase in survival of Rhizopus oryzae 4570 infected neutropenic CD1 mouse at 20 mg/kg/day, po. The assay is classed as functional, organism-based. The essentials: (§6)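 Male CD1 mice (25 g) were made neutropenic with i.p. cyclophosphamide, 200 mg/kg, on days […] and +4 postinfection. Oral gavage dosing (200 µl) was given daily for 3 days, the last dose 2 h before i.v. challenge; controls received PEG 200. Challenge per mouse: R. oryzae 4570, 5 x 10^6 spores; A. corymbifera, 5 x 10^5; R. oryzae 4745, 1 x 10^5. Deaths were recorded daily to day 10, moribund mice counted dead next day. 13–18 mice per group; log rank test.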

For assay [23], the system named is Mus musculus. Nature of the assay: Increase in survival of Rhizopus oryzae 4570 infected neutropenic CD1 mouse at 80 mg/kg/day, po. The assay is classed as functional, organism-based. The gist of the method: as §6
Assay [24] deals with Mus musculus. Briefly: Increase in survival of Absidia corymbifera 4535 infected neutropenic CD1 mouse at 20 mg/kg/day, po. Format: functional, organism-based. The gist of the method:
as §6

The test system of assay [25] is Mus musculus. Briefly: Increase in survival of Absidia corymbifera 4535 infected neutropenic CD1 mouse at 80 mg/kg/day, po. Format: functional, organism-based. The essentials: as §6
For assay [26], the system named is Mus musculus. Briefly: Increase in survival of neutropenic CD1 mouse infected with 0.1 mega Rhizopus oryzae 4745 at 50 mg/kg/day, po. The assay is classed as functional, organism-based. The essentials: as §6
Assay [27] relates to Rhizopus arrhizus. Nature of the assay: Reduction of number of infection foci in Rhizopus oryzae 4570 infected neutropenic CD1 mouse kidney at 30 mg/kg/day, po. The assay is classed as functional, organism-based. The gist of the method: (§7)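 Neutropenic CD1 mice were given oral prophylaxis for 3 days, then i.v. challenge with R. oryzae 4570 (5 x 10^6 spores) or A. corymbifera (5 x 10^5). On day 3, brain and kidney were formalin-fixed, paraffin-embedded and stained with Grocott-Gomori methenamine silver. Number and size of hyphal foci were scored blind by at least two observers in 20 consecutive fields (15.7 mm2 per section). Values are mean ± SEM from 5 mice per group; ANOVA with Bonferroni correction.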

Assay [28] deals with Rhizopus arrhizus. Briefly: Reduction of number of infection foci in Rhizopus oryzae 4570 infected neutropenic CD1 mouse brain at 30 mg/kg/day, po. Format: functional, organism-based. The essentials: as §7
The subject of assay [29] is Lichtheimia corymbifera. Nature of the assay: Reduction of number of infection foci in Absidia corymbifera 4535 infected neutropenic CD1 mouse kidney at 30 mg/kg/day, po. The assay is classed as functional, organism-based. The essentials:
as §7

Assay [30] has as its system Lichtheimia corymbifera. Briefly: Reduction of number of infection foci in Absidia corymbifera 4535 infected neutropenic CD1 mouse brain at 30 mg/kg/day, po. Format: functional, organism-based. The essentials: as §7
Assay [31] relates to Rhizopus arrhizus. Briefly: Reduction of infection foci size in Rhizopus oryzae 4570 infected neutropenic CD1 mouse kidney at 30 mg/kg/day, po. The assay is classed as functional, organism-based. The essentials: as §7
The subject of assay [32] is Rhizopus arrhizus. Nature of the assay: Reduction of infection foci size in Rhizopus oryzae 4570 infected neutropenic CD1 mouse brain at 30 mg/kg/day, po. The assay is classed as functional, organism-based. The gist of the method: as §7
The test system of assay [33] is Lichtheimia corymbifera. Briefly: Reduction of infection foci size in Absidia corymbifera 4535 infected neutropenic CD1 mouse kidney at 30 mg/kg/day, po. Format: functional, organism-based. The gist of the method: as §7
The subject of assay [34] is Lichtheimia corymbifera. Briefly: Reduction of infection foci size in Absidia corymbifera 4535 infected neutropenic CD1 mouse brain at 30 mg/kg/day, po. The assay is classed as functional, organism-based. The gist of the method: as §7
The subject of assay [35] is Rhizopus arrhizus. Nature of the assay: Percentage of infected brain in neutropenic CD1 mouse infected with Rhizopus oryzae 4570 at 30 mg/kg/day, po. Format: functional. The gist of the method:
as §5

Consider `C[C@@H]1[C@H](O)[C@@H](C)/C=C/C=C/C=C/C=C/C=C/C=C/C=C/[C@H](O[C@@H]2O[C@H](C)[C@@H](O)[C@H](N)[C@@H]2O)C[C@@H]2O[C@](O)(C[C@@H](O)C[C@@H](O)[C@H](O)CC[C@@H](O)C[C@@H](O)CC(=O)O[C@H]1C)C[C@H](O)[C@H]2C(=O)O` [AMPHOTERICIN B], for which the minimal inhibitory concentration (MIC) against Rhizopus arrhizus [1] was found to be 2 µg/mL (≈ 2.16 µM); in the assay with Rhizopus arrhizus [2] it was 0.5 µg/mL (≈ 0.541 µM); in the assay on Lichtheimia corymbifera [3], 1 µg/mL (≈ 1.08 µM). For the same molecule, the result in the assay with Mus musculus [4], in the assay on Mus musculus [8], with Mus musculus [9], with Mus musculus [10], in the assay on Rhizopus arrhizus [11] and with Lichtheimia corymbifera [12] was Active. Moreover, the result in the assay on Rhizopus arrhizus [13] and in the assay on Lichtheimia corymbifera [14] was Active. Besides, the Activity was determined as 25% in the assay with Lichtheimia corymbifera [5], 100% in the assay on Lichtheimia corymbifera [6] and 62.5% in the assay with Lichtheimia corymbifera [7].
Regarding `CC[C@@H]([C@H](C)O)n1ncn(-c2ccc(N3CCN(c4ccc(OC[C@@H]5CO[C@@](Cn6cncn6)(c6ccc(F)cc6F)C5)cc4)CC3)cc2)c1=O` [POSACONAZOLE], the figures for the MIC in the assay with Rhizopus arrhizus [1], against Rhizopus arrhizus [2] and in the assay on Lichtheimia corymbifera [3] were 1 µg/mL (≈ 1.43 µM), 1 µg/mL (≈ 1.43 µM) and 0.25 µg/mL (≈ 0.357 µM), respectively. Also, the Activity in the assay on Lichtheimia corymbifera [15] worked out at 62.5%; in the assay with Rhizopus arrhizus [16], 100%; in the assay with Lichtheimia corymbifera [17] it was 12.5%; with Rhizopus arrhizus [18] it was 100%; with Lichtheimia corymbifera [19] it was 100%; with Rhizopus arrhizus [20], 100%. The Activity in the assay with Lichtheimia corymbifera [21] worked out at 75%; with Rhizopus arrhizus [35], 100%. The outcome with Mus musculus [22], in the assay with Mus musculus [23], in the assay on Rhizopus arrhizus [28] and with Rhizopus arrhizus [32] was inactive. In addition, the outcome with Mus musculus [24], in the assay with Mus musculus [25], in the assay on Mus musculus [26], in the assay on Rhizopus arrhizus [27], in the assay on Lichtheimia corymbifera [29] and in the assay on Lichtheimia corymbifera [30] was Active. Moreover, the outcome with Rhizopus arrhizus [31], in the assay with Lichtheimia corymbifera [33] and with Lichtheimia corymbifera [34] was Active.

For the origin of these results see ChEMBL document CHEMBL1142145, “Posaconazole prophylaxis in experimental systemic zygomycosis” (2007).
